Results reported in ChEMBL document CHEMBL3867488 (ACS Med Chem Lett, 2016).

What was measured:
Cynomolgus monkey [1] = assay: In vivo agonist activity at LXR-beta in cynomolgus monkey assessed as induction of ABCG1 gene at 10 mg/kg/day, po qd administered via gavage for 14 days; assay type: functional, Macaca fascicularis
Method in brief: (§1)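 Cynomolgus monkeys dosed daily for 14 days. ABCG1 mRNA induction measured in blood cells on day 14 and expressed as fold change. Plasma drug concentration taken about 5 h post-dose. Plasma triglycerides also measured against baseline, with significance by ANOVA.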

[2] = Effect on plasma triglyceride level in cynomolgus monkey at 10 mg/kg, po qd administered via gavage for 14 days measured after 24 hrs of last-dose relative to base line; assay type: ADME, organism-based, Macaca fascicularis; conditions: in vivo
Method in brief: (§2)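 Cynomolgus monkeys dosed daily for 14 days. On day 14, plasma drug concentration was taken 5 h post-dose. Plasma triglycerides were expressed as % elevation over baseline, with significance tested by ANOVA (p < 0.05).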

[3] = Plasma concentration in cynomolgus monkey at 10 mg/kg, po qd administered via gavage for 14 days measured after 5 hrs of last-dose by LC/MS/MS analysis; assay type: ADME, organism-based, Macaca fascicularis; method in brief: as §2
Macaca fascicularis = organism: Macaca fascicularis; assay: Agonist activity at LXR-beta in cynomolgus monkey whole blood assessed as ABCA1 gene induction by measuring ABCA1 mRNA level after 4 hrs by SYBR-Green dye-based Q-PCR analysis relative to control; assay type: tissue-based
[4] = Apparent elimination half life in iv dosed cynomolgus monkey; assay type: ADME, organism-based, Macaca fascicularis; conditions: in vivo
[5] = target: T1, Nuclear receptor subfamily 1 group I member 2 (Homo sapiens, UniProt O75469); assay: Agonist activity at human PXR expressed in human HepG2 cells assessed as induction of CYP3A4 measured after 24 hrs by AlamarBlue dye-based luciferase reporter gene assay relative to control; assay type: cell-based; conditions: hepg2, 24 h
T1 sequence (O75469 whole entry): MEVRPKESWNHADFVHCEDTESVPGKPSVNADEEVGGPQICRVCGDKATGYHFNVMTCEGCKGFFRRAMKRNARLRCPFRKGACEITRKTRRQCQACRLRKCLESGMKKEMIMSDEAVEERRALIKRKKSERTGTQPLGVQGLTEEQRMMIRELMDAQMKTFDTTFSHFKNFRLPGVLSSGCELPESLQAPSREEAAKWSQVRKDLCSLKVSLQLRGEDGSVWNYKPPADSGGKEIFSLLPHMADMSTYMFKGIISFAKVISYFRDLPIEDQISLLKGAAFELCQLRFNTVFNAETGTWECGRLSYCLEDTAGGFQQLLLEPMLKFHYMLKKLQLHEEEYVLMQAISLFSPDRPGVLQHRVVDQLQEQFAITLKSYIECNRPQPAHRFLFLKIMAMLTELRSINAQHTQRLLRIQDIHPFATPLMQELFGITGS

Cynomolgus monkey [6] = assay: In vivo agonist activity at LXR-beta in cynomolgus monkey assessed as ABCG1 gene induction by measuring total RNA level at 1 mg/kg, po qd administered via gavage for 14 days measured after 5 to 6 hrs of last-dose relative to control; assay type: functional, Macaca fascicularis; method in brief: as §1
[7] = target: T2, Oxysterols receptor LXR-beta (Homo sapiens) (UniProt P55055); assay: Agonist activity at LXR-beta in human whole blood assessed as ABCA1 gene induction by measuring ABCA1 mRNA level after 4 hrs by SYBR-Green dye-based Q-PCR analysis relative to pan agonist 2-(4-(5-(5-cyano-1-(2,4-difluorobenzyl)-6-oxo-4-(trifluoromethyl)-1,6-dihydropyridin-2-yl)thiophen-2-yl)-3-methylphenyl)acetic acid; assay type: tissue-based
T2 sequence (whole entry): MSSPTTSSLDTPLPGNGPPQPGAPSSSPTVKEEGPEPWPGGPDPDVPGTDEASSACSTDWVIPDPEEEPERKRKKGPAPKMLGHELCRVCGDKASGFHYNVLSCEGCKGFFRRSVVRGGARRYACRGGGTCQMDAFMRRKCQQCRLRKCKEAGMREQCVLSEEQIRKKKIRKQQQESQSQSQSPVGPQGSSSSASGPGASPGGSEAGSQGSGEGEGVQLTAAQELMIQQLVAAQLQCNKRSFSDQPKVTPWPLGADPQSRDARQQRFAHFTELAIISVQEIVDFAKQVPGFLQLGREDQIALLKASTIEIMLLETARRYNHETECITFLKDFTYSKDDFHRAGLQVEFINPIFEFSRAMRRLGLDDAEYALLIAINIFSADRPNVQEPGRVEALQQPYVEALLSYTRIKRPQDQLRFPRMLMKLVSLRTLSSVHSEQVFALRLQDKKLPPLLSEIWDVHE

Cynomolgus monkey [8] = assay: In vivo agonist activity at LXR-beta in cynomolgus monkey assessed as ABCG1 gene induction by measuring total RNA level at 3 mg/kg, po qd administered via gavage for 14 days measured after 5 to 6 hrs of last-dose relative to control; assay type: functional, Macaca fascicularis; method in brief: as §1
[9] = Plasma concentration in cynomolgus monkey at 1 mg/kg, po qd administered via gavage for 14 days measured after 5 hrs of last-dose by LC/MS/MS analysis; assay type: ADME, organism-based, Macaca fascicularis; method in brief: as §2
[10] = Plasma concentration in cynomolgus monkey at 3 mg/kg, po qd administered via gavage for 14 days measured after 5 hrs of last-dose by LC/MS/MS analysis; assay type: ADME, organism-based, Macaca fascicularis; method in brief: as §2
[11] = Effect on plasma triglyceride level in cynomolgus monkey at 1 mg/kg, po qd administered via gavage for 14 days measured after 24 hrs of last-dose relative to base line; assay type: ADME, organism-based, Macaca fascicularis; conditions: in vivo; method in brief: as §2
[12] = target: T1, Nuclear receptor subfamily 1 group I member 2; assay: Agonist activity at human PXR expressed in human HepG2 cells assessed as induction of CYP3A4 measured after 24 hrs by AlamarBlue dye-based luciferase reporter gene assay; assay type: cell-based
[13] = Effect on plasma triglyceride level in cynomolgus monkey at 3 mg/kg, po qd administered via gavage for 14 days measured after 24 hrs of last-dose relative to base line; assay type: ADME, organism-based, Macaca fascicularis; conditions: in vivo; method in brief: as §2
[14] = target: T3, Oxysterols receptor LXR-alpha (Homo sapiens, UniProt Q13133); assay: Agonist activity at human LXR-alpha expressed in African green monkey CV1 cells measured after 18 to 20 hrs by luciferase reporter gene assay relative to pan agonist 1-(2,4-difluorobenzyl)-2-oxo-6-(4-phenoxyphenyl)-4-(trifluoromethyl)-1,2-dihydropyridine-3-carbonitrile; assay type: cell-based; conditions: CV-1, human; read-out: Efficacy
T3 sequence (Q13133 whole entry): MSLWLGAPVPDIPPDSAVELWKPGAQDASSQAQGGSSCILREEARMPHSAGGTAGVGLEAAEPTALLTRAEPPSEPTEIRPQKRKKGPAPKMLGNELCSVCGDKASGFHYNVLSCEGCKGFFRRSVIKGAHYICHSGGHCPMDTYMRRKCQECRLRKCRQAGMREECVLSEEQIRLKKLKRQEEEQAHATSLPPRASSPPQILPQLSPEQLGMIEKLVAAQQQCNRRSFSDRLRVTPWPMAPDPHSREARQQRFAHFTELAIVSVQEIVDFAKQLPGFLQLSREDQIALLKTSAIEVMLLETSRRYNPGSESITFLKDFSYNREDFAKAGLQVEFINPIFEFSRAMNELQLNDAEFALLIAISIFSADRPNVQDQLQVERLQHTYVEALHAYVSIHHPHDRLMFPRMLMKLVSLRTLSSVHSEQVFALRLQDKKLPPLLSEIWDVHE

[15] = target: T2, Oxysterols receptor LXR-beta (Homo sapiens); assay: Agonist activity at LXR-beta in human HeLa cells assessed as induction of ABCA1 by beta-galactosidase/luciferase reporter gene assay relative to control; assay type: cell-based
Method in brief: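 HeLa cells carrying endogenous LXRα and LXRβ receptors, transfected with an ABCA1 LXREx3 reporter construct; agonist-driven reporter induction measured.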

[16] = target: Alpha-1-acid glycoprotein 1 (Homo sapiens, UniProt P02763); assay: Binding affinity to human alpha-1-AGP at 1 uM measured after 4 hrs by equilibrium dialysis method relative to control; assay type: ADME; conditions: isolated protein, 4 h, 1 µM
Sequence of Alpha-1-acid glycoprotein 1 (P02763 whole entry): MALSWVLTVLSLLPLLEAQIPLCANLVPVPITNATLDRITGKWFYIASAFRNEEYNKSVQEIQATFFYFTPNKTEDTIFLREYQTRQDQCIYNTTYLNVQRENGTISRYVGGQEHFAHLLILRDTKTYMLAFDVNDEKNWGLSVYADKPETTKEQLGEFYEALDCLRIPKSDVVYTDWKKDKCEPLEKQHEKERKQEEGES

[17] = target: T2, Oxysterols receptor LXR-beta (Homo sapiens); assay: Agonist activity at human LXR-beta expressed in African green monkey CV1 cells measured after 18 to 20 hrs by luciferase reporter gene assay relative to pan agonist 1-(2,4-difluorobenzyl)-2-oxo-6-(4-phenoxyphenyl)-4-(trifluoromethyl)-1,2-dihydropyridine-3-carbonitrile; assay type: cell-based; conditions: CV-1
Albumin = Albumin (Homo sapiens, UniProt P02768); assay: Binding affinity to human serum albumin at 1 uM measured after 4 hrs by equilibrium dialysis method relative to control; assay type: ADME; conditions: isolated protein, 4 h, 1 µM
Sequence of Albumin (P02768 whole entry): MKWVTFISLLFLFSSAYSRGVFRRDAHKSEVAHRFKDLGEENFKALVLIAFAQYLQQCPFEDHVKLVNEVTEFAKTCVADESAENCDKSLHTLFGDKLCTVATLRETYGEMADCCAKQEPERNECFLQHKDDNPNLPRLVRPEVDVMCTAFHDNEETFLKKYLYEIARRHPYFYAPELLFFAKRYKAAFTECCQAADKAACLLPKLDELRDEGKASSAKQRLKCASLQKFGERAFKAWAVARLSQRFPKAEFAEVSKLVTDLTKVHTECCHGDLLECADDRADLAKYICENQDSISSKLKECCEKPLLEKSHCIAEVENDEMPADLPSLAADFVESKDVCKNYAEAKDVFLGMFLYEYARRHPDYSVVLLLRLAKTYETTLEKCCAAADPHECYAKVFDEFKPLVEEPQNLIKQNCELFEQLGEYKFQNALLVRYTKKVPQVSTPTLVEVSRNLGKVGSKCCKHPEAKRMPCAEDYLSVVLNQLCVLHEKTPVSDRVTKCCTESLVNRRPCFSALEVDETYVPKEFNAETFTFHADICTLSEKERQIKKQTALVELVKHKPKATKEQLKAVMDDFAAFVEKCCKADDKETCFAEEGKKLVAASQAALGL

[18] = Agonist activity at LXR-beta in cynomolgus monkey whole blood assessed as ABCA1 gene induction by measuring ABCA1 mRNA level after 4 hrs by SYBR-Green dye-based Q-PCR analysis; assay type: tissue-based; conditions: Macaca fascicularis

With `O=S(=O)(c1ccccc1)N(CC(F)(F)F)c1ccc(C(O)(C(F)(F)F)C(F)(F)F)cc1` [T091317] the “fold change (FC)” value (Cynomolgus monkey [1]) was 6, the Activity [2] was 140% and the concentration at 5 h [3] was 200 nM. It also gave an Efficacy (Macaca fascicularis) of 100%.
For `CC(C)(O)c1cn(-c2ccc(-c3cc(F)c(CO)c(S(C)(=O)=O)c3)cc2)c(C(C)(C)c2cccc(F)c2Cl)n1`, the betat1/2(app) [4] was 10 to 12 h, the Activity [5] was 85% and the “fold change (FC)” value (Cynomolgus monkey [6]) was 4. The Efficacy [7] was 34%, the “fold change (FC)” value (Cynomolgus monkey [8]) was 10 and the concentration at 5 h [9] was 85 nM. It also gave a concentration at 5 h [10] of 310 nM, an Activity [11] of 2% and an EC50 [12] of 3 µM. It also gave an Activity [13] of 58%, an Emax [14] of 12% and an Efficacy [15] of 16%. The PB [16] was 87.6%, the Efficacy [17] was 68% and the PB (Albumin) was 94.4%. It also gave an EC50 [18] of 0.052 µM and an Efficacy (Macaca fascicularis) of 29%.
